Screening results deposited in PubChem BioAssay by Johns Hopkins Ion Channel Center.
RGS4 pot: potentiators or activators of RGS4 | actives 0.92% (n = 310,000) | HEK293 M3R/inducible RGS4, carbachol calcium flux Fluo4; hits give low values | B-score at 10 µM | AID 463111;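 active = B-score of the integrated calcium signal more than 4 SD below the library mean, with starting fluorescence not abnormally high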;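 note: negative B-score means reduced calcium response which marks RGS4 activation or potentiation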
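test system = M3R-expressing HEK293 line, RGS4 induced by doxycycline | probe or stimulus = carbachol at ECmax as muscarinic agonist stimulus | timing = dye loading 30 min 37 °C, buffer rest 30 min RT | signal = calcium dye Fluo4 fluorescence | evaluation = B score from integrated fluorescence ratio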
RGS4 block: human RGS4 inhibition; P49798; HEK293 M3R/RGS4 inducible, Fluo-4 calcium flux; hits give high values; triggered by carbachol at its EC20; B-score at 10 µM; actives 0.45% (n = 310,000); AID 463165;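 active = B-score, a plate-corrected calcium signal, over three deviations above library mean, with baseline fluorescence within five deviations of library mean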;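 note: RGS4 expression induced by doxycycline in cells with stable M3 receptor; B-score is computed from the integrated fluorescence ratio over baseline after carbachol; higher B-score means a larger calcium signal and so more RGS4 inhibition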
Target sequence (P49798 whole entry, looked up): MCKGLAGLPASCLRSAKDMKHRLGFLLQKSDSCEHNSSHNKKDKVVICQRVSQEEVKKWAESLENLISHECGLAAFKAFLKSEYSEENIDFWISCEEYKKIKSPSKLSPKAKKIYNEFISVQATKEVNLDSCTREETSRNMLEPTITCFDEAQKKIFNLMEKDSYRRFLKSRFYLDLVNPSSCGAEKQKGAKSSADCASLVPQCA
MrgX1 ag: human MrgX1 receptor agonism, primary screen; Q96LB2; MrgX1-HEK293 cells, Fluo-4 calcium fluorescence, agonist mode; hits give high values; B-score at 10 µM; actives 0.44% (n = 310,000); AID 588627;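 active = calcium response B-score plate-corrected fluorescence ratio at least 3 library SD, with starting fluorescence B-score inside 5 SD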
Target sequence (Q96LB2 whole entry, looked up): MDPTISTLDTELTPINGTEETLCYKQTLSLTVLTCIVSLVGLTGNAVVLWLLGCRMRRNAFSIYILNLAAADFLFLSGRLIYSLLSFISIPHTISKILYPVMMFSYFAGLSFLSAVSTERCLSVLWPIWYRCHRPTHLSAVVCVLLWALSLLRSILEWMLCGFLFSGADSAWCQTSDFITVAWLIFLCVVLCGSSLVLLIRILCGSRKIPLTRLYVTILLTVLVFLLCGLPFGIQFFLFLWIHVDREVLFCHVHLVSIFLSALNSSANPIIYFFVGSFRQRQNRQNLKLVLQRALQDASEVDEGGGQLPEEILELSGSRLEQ
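Test system: HEK293 cells stably expressing human MrgX1 receptor; Input: fifteen thousand cells per well; Dosing: compound delivered in addition one of three; Schedule: overnight seeding, then 1 h dark dye loading; Technique: Fluo-4 NW calcium fluorescence; Measure: B-scored fluorescence response ratio; Controls: positive and negative controls per plate.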
MrgX1 allo act: human MrgX1 positive allosteric modulation, primary screen; actives 0.63% (n = 310,000); AID 588675; MrgX1-HEK293, Fluo-4 calcium flux, FDSS; hits give high values; Q96LB2; B-score at 10 µM;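 active = plate-corrected calcium response at least 3 library SD above typical, normal starting fluorescence, not activating the receptor alone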;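 note: compound read alongside a low EC10 to EC30 dose of BAM8-22 agonist; peak minus trough fluorescence over baseline measured at the second addition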
MrgX1 antagonist: blocks BAM8-22 activation of human MrgX1 receptor. MRGX1-HEK293 calcium flux, Fluo-4, BAM8-22 antagonism; hits give low values. B-score at 10 µM. actives 1.3% (n = 310,000). AID 588676;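 active = calcium-response B-score plate-corrected more than 3 library SD below zero, starting fluorescence within 5 deviations, no agonist response on first addition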;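 note: peak minus trough fluorescence over baseline after final BAM8-22 challenge near maximal dose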
* = called active by the depositor. Compounds with a hit are over-represented: about 3.5% of the library has one in this group of screens.

`C=CCN(C(=O)CN1CCOCC1)c1nc(C)c(-c2ccccc2)s1` gave RGS4 pot inactive, RGS4 block inactive, MrgX1 ag inactive, MrgX1 allo act inactive and MrgX1 antagonist inactive.
For Cn1c(=O)c(C(=O)COC(=O)c2cc(C(F)(F)F)nc3c(C(F)(F)F)cccc23)c(N)n(CC2CC2)c1=O the results were RGS4 pot -8.93*, RGS4 block inactive, MrgX1 ag inactive, MrgX1 allo act inactive and MrgX1 antagonist -7.5*.
Cc1nc(C)c(-c2nnc(-c3ccccc3Cl)o2)cc1C(=O)NN was read as RGS4 pot inactive, RGS4 block inactive, MrgX1 ag inactive, MrgX1 allo act inactive and MrgX1 antagonist inactive.
For Cc1ccc(-c2cn3nc(-c4ccccc4)c(-c4ccccc4)nc3n2)cc1 the results were RGS4 pot -6.98*, RGS4 block inactive, MrgX1 ag inactive, MrgX1 allo act inactive and MrgX1 antagonist inactive.
CCNC(=S)N(Cc1cc2cc(C)c(C)cc2[nH]c1=O)C1CCCC1 was read as RGS4 pot inactive, RGS4 block inactive, MrgX1 ag inactive, MrgX1 allo act inactive and MrgX1 antagonist inactive.
`CCOc1cc2c(cc1/C=C/c1noc(C)c1[N+](=O)[O-])OC(C)C2` (centres undefined) gave RGS4 pot inactive, RGS4 block inactive, MrgX1 ag 40.7*, MrgX1 allo act inactive and MrgX1 antagonist inactive.
COC(=O)CNC(=O)Cn1nc(C)c([N+](=O)[O-])c1C was read as RGS4 pot inactive, RGS4 block inactive, MrgX1 ag inactive, MrgX1 allo act 11.7* and MrgX1 antagonist inactive.
Screening Cn1cc(SCC(N)=O)c2ccccc21 returned RGS4 pot inactive, RGS4 block inactive, MrgX1 ag inactive, MrgX1 allo act inactive and MrgX1 antagonist inactive.
`CCc1cc(C(=O)OCC(=O)N2CCC(c3ccccc3)=N2)sc1C` gave RGS4 pot -7.22*, RGS4 block inactive, MrgX1 ag inactive, MrgX1 allo act inactive and MrgX1 antagonist inactive.
Screening COC(=O)c1ccc(-c2sc3nc(N4CCOCC4)c4c(c3c2N)CCCC4)o1 returned RGS4 pot -8.81*, RGS4 block inactive, MrgX1 ag inactive, MrgX1 allo act 16.9* and MrgX1 antagonist inactive.
`COc1cc(C2Nc3cc(Cl)c(S(N)(=O)=O)cc3S(=O)(=O)N2)ccc1OCc1ccccc1` (centres undefined) gave RGS4 pot inactive, RGS4 block inactive, MrgX1 ag inactive, MrgX1 allo act inactive and MrgX1 antagonist inactive.
For O=C1CSC(c2ccccc2Br)N1c1ccc(Cl)cn1 (centres undefined) the results were RGS4 pot -7.01*, RGS4 block inactive, MrgX1 ag inactive, MrgX1 allo act inactive and MrgX1 antagonist inactive.
For COc1ccc(/C=C/C(=O)NCCCNC(=O)/C=C/c2ccc(OC)c(OC)c2)cc1OC the results were RGS4 pot inactive, RGS4 block inactive, MrgX1 ag inactive, MrgX1 allo act inactive and MrgX1 antagonist inactive.
For Cc1cc(C(=O)N2CCCC(Nc3ccc(C(C)C)cc3)C2)nn1C (centres undefined) the results were RGS4 pot inactive, RGS4 block inactive, MrgX1 ag inactive, MrgX1 allo act inactive and MrgX1 antagonist inactive.
Screening COc1ccc(Cl)cc1NC(=O)CN(C)CC(=O)Nc1ccccc1N1CCOCC1 returned RGS4 pot inactive, RGS4 block inactive, MrgX1 ag inactive, MrgX1 allo act inactive and MrgX1 antagonist inactive.
Cc1ccc(C)c(NC(=O)C(Sc2nc3ccccc3c(=O)n2CC(C)C)c2ccccc2)c1 (centres undefined) was read as RGS4 pot -7.3*, RGS4 block inactive, MrgX1 ag inactive, MrgX1 allo act inactive and MrgX1 antagonist inactive.
Screening COc1ccccc1OCCCCN1CCN(C(c2ccccc2)c2ccccc2)CC1 returned RGS4 pot -8.11*, RGS4 block inactive, MrgX1 ag inactive, MrgX1 allo act inactive and MrgX1 antagonist inactive.
`O=C(NCCCn1ccnc1)/C(=C/c1ccc(Cl)cc1)NC(=O)c1ccccc1` gave RGS4 pot inactive, RGS4 block inactive, MrgX1 ag inactive, MrgX1 allo act inactive and MrgX1 antagonist inactive.
`CC(NS(C)(=O)=O)C(c1cccs1)N1CCN(c2ccccc2F)CC1` (centres undefined) gave RGS4 pot inactive, RGS4 block inactive, MrgX1 ag inactive, MrgX1 allo act inactive and MrgX1 antagonist inactive.
For O=C(N/N=C/c1cn(-c2cccs2)nc1-c1ccccc1)c1ccccc1O the results were RGS4 pot inactive, RGS4 block inactive, MrgX1 ag inactive, MrgX1 allo act inactive and MrgX1 antagonist -8.32*.
`CCc1ccc(N=C2NC(=O)/C(=C/c3cc(OC)c(O)c(OC)c3)S2)cc1` gave RGS4 pot inactive, RGS4 block inactive, MrgX1 ag inactive, MrgX1 allo act inactive and MrgX1 antagonist -7.63*.
COc1ccc(/C=N/N=C/c2ccc(OC)c(OC)c2)cc1OC was read as RGS4 pot inactive, RGS4 block inactive, MrgX1 ag inactive, MrgX1 allo act inactive and MrgX1 antagonist inactive.
Screening Cc1c(NC(=O)C2(c3ccccc3)CCOCC2)c(=O)n(-c2ccccc2)n1C returned RGS4 pot inactive, RGS4 block inactive, MrgX1 ag inactive, MrgX1 allo act 6.68* and MrgX1 antagonist inactive.
CCCN1C(=O)/C(=C/c2c(N3CCNC(=O)C3CC(=O)OCC)nc3c(C)cccn3c2=O)SC1=S (centres undefined) was read as RGS4 pot inactive, RGS4 block inactive, MrgX1 ag inactive, MrgX1 allo act inactive and MrgX1 antagonist inactive.
Screening CNC(=O)C(=O)NCC1CCCN1S(=O)(=O)c1cccs1 (centres undefined) returned RGS4 pot inactive, RGS4 block inactive, MrgX1 ag inactive, MrgX1 allo act inactive and MrgX1 antagonist inactive.
COc1ccc2[nH]cc(/C=C/c3cc[n+](C)cc3)c2c1 was read as RGS4 pot inactive, RGS4 block inactive, MrgX1 ag inactive, MrgX1 allo act inactive and MrgX1 antagonist -7.9*.
For Cc1ccc(/C=C/C(=O)NCc2ccncc2)cc1 the results were RGS4 pot inactive, RGS4 block inactive, MrgX1 ag inactive, MrgX1 allo act inactive and MrgX1 antagonist inactive.
Screening Cc1cccc(NC(=S)NC(=O)/C=C/c2ccco2)c1 returned RGS4 pot inactive, RGS4 block inactive, MrgX1 ag inactive, MrgX1 allo act 9.09* and MrgX1 antagonist inactive.
